1 compound from article PMC6287304 (Antiviral Chemistry & Chemotherapy, 2018) can be followed below.

Each structure is given as a SMILES string. Read-outs that look alike come from different tables or passages of the source.

What all share (type): biochemical
One assay deals with T1, HCMV DNA pol (Human cytomegalovirus, UniProt P08546).
T1 sequence (P08546 1-1242): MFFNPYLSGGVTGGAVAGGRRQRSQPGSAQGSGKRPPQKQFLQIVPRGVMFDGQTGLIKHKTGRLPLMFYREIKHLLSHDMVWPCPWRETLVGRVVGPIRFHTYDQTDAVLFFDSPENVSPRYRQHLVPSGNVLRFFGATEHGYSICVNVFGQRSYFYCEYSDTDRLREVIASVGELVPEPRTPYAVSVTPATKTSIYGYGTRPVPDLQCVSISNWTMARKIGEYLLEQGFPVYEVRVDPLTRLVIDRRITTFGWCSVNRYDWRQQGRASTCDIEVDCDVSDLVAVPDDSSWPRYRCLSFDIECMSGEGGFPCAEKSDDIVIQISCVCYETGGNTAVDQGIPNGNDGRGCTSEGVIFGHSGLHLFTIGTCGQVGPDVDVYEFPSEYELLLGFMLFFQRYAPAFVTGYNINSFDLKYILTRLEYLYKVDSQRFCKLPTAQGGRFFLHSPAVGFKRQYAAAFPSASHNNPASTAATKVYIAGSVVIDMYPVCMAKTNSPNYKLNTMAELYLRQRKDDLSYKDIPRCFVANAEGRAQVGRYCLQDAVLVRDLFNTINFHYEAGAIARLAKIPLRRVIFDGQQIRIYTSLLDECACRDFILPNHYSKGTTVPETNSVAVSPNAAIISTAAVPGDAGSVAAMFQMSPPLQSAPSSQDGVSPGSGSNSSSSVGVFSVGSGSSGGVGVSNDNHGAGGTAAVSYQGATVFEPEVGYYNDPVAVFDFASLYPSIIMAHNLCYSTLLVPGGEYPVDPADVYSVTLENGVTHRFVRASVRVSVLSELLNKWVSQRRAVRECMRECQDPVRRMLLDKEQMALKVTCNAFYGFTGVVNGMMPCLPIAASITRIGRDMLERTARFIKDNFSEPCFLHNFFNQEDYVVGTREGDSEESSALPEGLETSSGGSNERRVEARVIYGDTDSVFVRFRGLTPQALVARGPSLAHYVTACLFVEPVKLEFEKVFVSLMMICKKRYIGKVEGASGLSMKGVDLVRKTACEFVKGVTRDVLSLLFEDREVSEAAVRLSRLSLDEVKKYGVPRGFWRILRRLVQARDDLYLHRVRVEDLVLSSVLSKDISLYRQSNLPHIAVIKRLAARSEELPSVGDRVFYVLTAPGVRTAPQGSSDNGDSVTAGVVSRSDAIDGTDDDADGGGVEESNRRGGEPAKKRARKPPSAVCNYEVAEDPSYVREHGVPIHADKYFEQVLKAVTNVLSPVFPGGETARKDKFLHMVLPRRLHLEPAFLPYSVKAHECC
The assay can be described thus: DNA polymerase inhibition, HCMV DNA pol. To be noted: calf thymus DNA. The gist of the method:
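Recombinant or source enzyme not specified. HCMV DNA polymerase reaction uses activated calf thymus DNA as template/primer, 100 uM of each of three unlabeled dNTPs, and 0.5 uM rate-limiting tritium-labeled dNTP ([3H]dGTP or [3H]dTTP, as competitive substrate). The diphosphate form of the test compound is added in serial dilutions, up to 100 uM.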

In another assay the target is T2, DNA pol α (Homo sapiens, UniProt P09884).
T2 sequence (P09884 1-1462): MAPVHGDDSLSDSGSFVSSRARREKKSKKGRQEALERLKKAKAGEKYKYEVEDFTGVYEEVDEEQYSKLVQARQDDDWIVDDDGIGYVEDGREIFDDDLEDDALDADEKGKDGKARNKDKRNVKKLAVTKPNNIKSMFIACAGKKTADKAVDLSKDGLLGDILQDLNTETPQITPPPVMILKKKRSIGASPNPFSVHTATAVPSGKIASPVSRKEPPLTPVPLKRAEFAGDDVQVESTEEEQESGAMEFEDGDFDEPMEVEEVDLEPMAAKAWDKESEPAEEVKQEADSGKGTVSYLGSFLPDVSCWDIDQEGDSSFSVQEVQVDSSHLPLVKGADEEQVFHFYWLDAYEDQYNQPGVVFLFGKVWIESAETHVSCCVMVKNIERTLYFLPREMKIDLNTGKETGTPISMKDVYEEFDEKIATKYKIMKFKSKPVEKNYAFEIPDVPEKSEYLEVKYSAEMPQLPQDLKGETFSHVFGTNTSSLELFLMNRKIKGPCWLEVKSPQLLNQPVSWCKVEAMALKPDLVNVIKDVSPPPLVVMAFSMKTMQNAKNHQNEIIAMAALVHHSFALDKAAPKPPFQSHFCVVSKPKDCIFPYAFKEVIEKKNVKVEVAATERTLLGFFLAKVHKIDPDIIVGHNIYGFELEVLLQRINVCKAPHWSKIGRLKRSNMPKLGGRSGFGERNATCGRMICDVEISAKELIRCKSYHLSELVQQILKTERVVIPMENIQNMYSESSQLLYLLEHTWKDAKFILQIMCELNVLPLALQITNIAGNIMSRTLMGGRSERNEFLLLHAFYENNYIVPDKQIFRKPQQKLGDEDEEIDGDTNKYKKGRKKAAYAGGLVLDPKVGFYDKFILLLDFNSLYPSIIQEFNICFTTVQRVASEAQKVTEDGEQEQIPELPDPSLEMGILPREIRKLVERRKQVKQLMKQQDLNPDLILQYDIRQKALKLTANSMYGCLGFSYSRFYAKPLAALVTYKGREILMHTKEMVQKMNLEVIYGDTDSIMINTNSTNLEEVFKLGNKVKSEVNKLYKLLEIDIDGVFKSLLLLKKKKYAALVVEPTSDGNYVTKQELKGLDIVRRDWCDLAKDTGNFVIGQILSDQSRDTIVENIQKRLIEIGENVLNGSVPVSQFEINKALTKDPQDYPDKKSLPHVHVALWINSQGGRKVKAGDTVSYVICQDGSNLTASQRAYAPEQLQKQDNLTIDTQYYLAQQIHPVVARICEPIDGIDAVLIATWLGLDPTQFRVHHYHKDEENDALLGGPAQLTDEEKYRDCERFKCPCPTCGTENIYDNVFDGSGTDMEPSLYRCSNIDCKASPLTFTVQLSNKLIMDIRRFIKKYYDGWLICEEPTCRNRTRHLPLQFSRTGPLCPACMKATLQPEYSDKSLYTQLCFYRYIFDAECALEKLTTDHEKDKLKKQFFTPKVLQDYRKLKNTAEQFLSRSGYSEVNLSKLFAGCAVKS
The assay can be described thus: DNA polymerase inhibition, DNA pol α. Conditions: read-out: IC50 DNA pol α dGTP; calf thymus DNA, radiolabeled [3H]dGTP.

In the next assay the target is DNA pol β (Homo sapiens, UniProt P06746). The assay is described as follows: DNA polymerase inhibition, DNA pol β. To be noted: read-out: IC50 DNA pol β dGTP; calf thymus DNA, radiolabeled [3H]dGTP.

Broadly, the IC50 is the concentration that inhibits the measured activity by half. Take `O=C(O)P(=O)(O)O` [PFA pyrophosphate]: the IC50 is 7 ± 0.7 µM on HCMV DNA pol (read-out: IC50 HCMV DNA pol dGTP, radiolabeled [3H]dGTP); 9.4 ± 6 µM on HCMV DNA pol (read-out: IC50 HCMV DNA pol dTTP, radiolabeled [3H]dTTP); 56 ± 12 µM on DNA pol α; greater than 100 µM at DNA pol β.
